Measurements from different studies.
Each line is one published result; the experiments were not run side by side.
Observed: cell growth or viability

| SMILES | cell line | method | time | IC50 |
| --- | --- | --- | --- | --- |
| Fc1ccc(NC(=S)N/N=C/c2cccc3cc4ccccc4nc23)cc1 | SK-BR-3 | MTT | 48 h | > 50000 nM |
| CC(=O)N1c2ccc(-c3ccc(C(=O)O)cc3)cc2[C@H](Nc2ccc(Cl)cc2)C[C@@H]1C | MP41 | ATP luminescence | 72 h | 154 nM |
| S=C(N/N=C/c1cccc2cc3ccccc3nc12)Nc1ccccc1 | SK-BR-3 | MTT | 48 h | > 50000 nM |
| Cc1[nH]c2ccccc2c1CCNCc1ccc(/C=C/C(=O)NO)cc1 | MP41 | ATP luminescence | 72 h | 14.3 nM |
| COc1cc(C(=O)c2nc(-c3cccc4c3CC(=O)N4)c[nH]2)cc(OC)c1OC | M14 | MTS | 72 h | 9.5 nM |
| C[C@H]1[C@H](C)CC[C@]2(C)CC[C@]3(C)C(=CC(=O)[C@@H]4[C@@]5(C)CC[C@@H](O)[C@](C)(C(=O)NCc6cn(-c7cccc(C(F)(F)F)c7)nn6)[C@@H]5CC[C@]43C)[C@H]12 | HDF | MTT | 24 h | 116000 nM |
| CC1CCC(C(C)C)C(OC2=C(Cl)C(=O)c3ccccc3C2=O)C1 (stereo not drawn) | SK-BR-3 | MTT | 24 h | 4 µg/mL |
| Nc1ccccc1NC(=O)c1ccc(Cn2cnc3c(Nc4ccc(Br)cc4F)ncnc32)cc1 | U-266 | MTT | 72 h | 460 nM |
| FC(F)(F)c1cc(OCc2cc(-c3ccc(Cl)cc3Cl)no2)c2ccccc2n1 | HL-60 | MTS | 72 h | > 100000 nM |
| COc1cc(C(=O)c2nc(-c3cccc4[nH]cnc34)c[nH]2)cc(OC)c1OC | M14 | MTS | 72 h | 15.9 nM |
| COc1cc([C@@H]2c3cc4c(cc3[C@@H](O[C@@H]3O[C@@H]5CO[C@@H](C)O[C@H]5[C@H](O)[C@H]3O)[C@H]3COC(=O)[C@H]23)OCO4)cc(OC)c1O | HL-60 | MTS | 72 h | 30 nM |
| Cc1sc2c(c1C)C(c1ccc(Cl)cc1)=N[C@@H](CC(=O)NCCCCNC(=O)COc1cccc3c1C(=O)N(C1CCC(=O)NC1=O)C3=O)c1nnc(C)n1-2 (stereo partly drawn) | SK-BR-3 | CCK-8 | 72 h | > 10000 nM |
| COc1cc(C(=O)c2nc(-c3ccncc3)c[nH]2)cc(OC)c1OC | M14 | MTS | 72 h | > 1000 nM |
| COc1ccc(-c2ccc3c(N4CCOC[C@@H]4C)nc(N4CCOC[C@@H]4C)nc3n2)cc1COC(=O)CCOCCOCCOCCONC(=O)c1ccc(F)c(F)c1Nc1ccc(I)cc1F | D54 | WST-1 | 72 h | 327 nM |
| COc1cc(C(=O)c2nc(-c3cccc4[nH]nnc34)c[nH]2)cc(OC)c1OC | M14 | MTS | 72 h | 53.2 nM |
| Cc1noc(C)c1-c1cc(C(O)(c2ccccn2)c2ccccn2)c2nc(C3CC3)[nH]c2c1 | MP41 | ATP luminescence | 72 h | 104 nM |
| COc1cc(C(=O)c2nc(-c3cccc4[nH]ccc34)c[nH]2)cc2c1OCO2 | M14 | MTS | 72 h | 3.6 nM |
| Nc1ccccc1NC(=O)c1ccc(Cn2cnc3c(Nc4ccc(Cl)cc4)ncnc32)cc1 | U-266 | MTT | 72 h | 330 nM |
| NC1=NN(c2ccc([N+](=O)[O-])cc2[N+](=O)[O-])C(=O)C1N=Nc1ccccc1C(=O)O (stereo not drawn) | Vero | MTT | 72 h | 54400 nM |
| Nc1ccn([C@@H]2O[C@H](CO)[C@@H](O)C2(F)F)c(=O)n1 | MP41 | ATP luminescence | 72 h | 76.9 nM |

| SMILES | cell line | method | time | IC50 |
| --- | --- | --- | --- | --- |
| Clc1ccc(-c2cc(CNc3cccc4cccnc34)on2)c(Cl)c1 | HL-60 | MTS | 72 h | 67100 nM |
| O=C1C[C@@H](c2ccccc2)Oc2cc(O)cc(O)c21 | Vero | MTT | 72 h | 103000 nM |
| C[C@H]1[C@H](C)CC[C@]2(C)CC[C@]3(C)C(=CC(=O)[C@@H]4[C@@]5(C)CC[C@@H](O)[C@](C)(C(=O)NCc6cn(-c7cccc(Br)c7)nn6)[C@@H]5CC[C@]43C)[C@H]12 | HDF | MTT | 24 h | 121000 nM |
| N/C(=N\O)c1ccc(-c2cc(CNc3cccc4cccnc34)on2)cc1 | HL-60 | MTS | 72 h | 2800 nM |
| O=C(NO)c1ccc(Cn2cnc3c(Nc4ccc(Br)cc4F)ncnc32)cc1 | U-266 | MTT | 72 h | 750 nM |
| COc1cccc2c1C(=O)c1c(O)c3c(c(O)c1C2=O)C[C@@](O)(C(=O)CO)C[C@@H]3O[C@H]1C[C@H](N)[C@H](O)[C@H](C)O1 | CHO-K1 | ATP luminescence | 72 h | 340 nM |
| C[C@H]1[C@H](C)CC[C@]2(C)CC[C@]3(C)C(=CC(=O)[C@@H]4[C@@]5(C)CC[C@@H](O)[C@](C)(C(=O)NCc6cn(-c7ccc(F)cc7)nn6)[C@@H]5CC[C@]43C)[C@H]12 | HDF | MTT | 24 h | 108000 nM |
| COc1ccc(NC(=S)N/N=C/c2cccc3cc4ccccc4nc23)cc1 | SK-BR-3 | MTT | 48 h | > 50000 nM |
| O=C(NO)c1ccc(Cn2cnc3c(Nc4cccc([N+](=O)[O-])c4)ncnc32)cc1 | U-266 | MTT | 72 h | 310 nM |
| Cc1ccc(C(C)C)c(OC2=C(Cl)C(=O)c3ccccc3C2=O)c1 | SK-BR-3 | MTT | 24 h | > 60 µg/mL |
| CC(=O)O[C@H]1C(=O)[C@@]2(C)[C@H]([C@H](OC(=O)c3ccccc3)[C@]3(O)C[C@H](OC(=O)[C@H](O)[C@@H](NC(=O)c4ccccc4)c4ccccc4)C(C)=C1C3(C)C)[C@]1(OC(C)=O)CO[C@@H]1C[C@@H]2O | M14 | MTS | 72 h | 0.2 nM |
| CCS(=O)(=O)Nc1ccc(Oc2ccc(F)cc2F)c(-c2cn(C)c(=O)c3[nH]ccc23)c1 | MP41 | ATP luminescence | 72 h | 99.6 nM |
| N#Cc1ccc(-c2cc(COc3cc(=O)oc4ccccc34)on2)cc1 | HL-60 | MTS | 72 h | > 100000 nM |
| CO[C@H]1[C@H](O[C@H]([C@H]2O[C@@H](n3ccc(=O)[nH]c3=O)[C@H](O)[C@@H]2O)[C@H](NCCCNC(=O)[C@@H](NC(=O)[C@@H](NC(=O)N[C@H](C(=O)O)C(C)C)[C@@H]2CCN=C(N)N2)[C@@H](OC(=O)CCCCCCCCCCCCN(O)C(=N)N)C(C)C)C(=O)O)O[C@H](CN)[C@H]1O | SK-BR-3 | WST-1 | – | 590 nM |
| O=[N+]([O-])c1ccc(NC(=S)N/N=C/c2cccc3cc4ccccc4nc23)cc1 | SK-BR-3 | MTT | 48 h | > 50000 nM |
| COc1ccc(-n2cc(CNC(=O)[C@@]3(C)[C@H](O)CC[C@@]4(C)[C@H]3CC[C@]3(C)[C@@H]4C(=O)C=C4[C@@H]5[C@@H](C)[C@H](C)CC[C@]5(C)CC[C@]43C)nn2)cc1 | HDF | MTT | 24 h | 109000 nM |
| COc1cc(C(=O)c2nc(-c3cccc4[nH]ccc34)c[nH]2)cc2c1OC=CO2 | M14 | MTS | 72 h | 7.3 nM |
| COc1nnc2ccc(N3CCC(c4ccc(OCCN5CCN(C)C(=O)[C@H]5C)cc4)CC3)nn12 | MP41 | ATP luminescence | 72 h | 90.4 nM |
| C/C(=N/NC(=O)c1cn(-c2ccccc2)nc1-c1ccc(F)cc1)c1c(O)cc(C)oc1=O | Vero | MTT | 48 h | 191000 nM |
